SIRT5 block = sirtuin-5 (human) deacylase inhibition; Q9NXA8; Purified SirT5, succinyl-peptide AMC, trypsin-coupled fluorescence; inhibition, % at 15 µM; 1.1% of 330,000 active; AID 652115; in the data active = inhibition above about 15%
Target sequence (Q9NXA8 whole entry, looked up): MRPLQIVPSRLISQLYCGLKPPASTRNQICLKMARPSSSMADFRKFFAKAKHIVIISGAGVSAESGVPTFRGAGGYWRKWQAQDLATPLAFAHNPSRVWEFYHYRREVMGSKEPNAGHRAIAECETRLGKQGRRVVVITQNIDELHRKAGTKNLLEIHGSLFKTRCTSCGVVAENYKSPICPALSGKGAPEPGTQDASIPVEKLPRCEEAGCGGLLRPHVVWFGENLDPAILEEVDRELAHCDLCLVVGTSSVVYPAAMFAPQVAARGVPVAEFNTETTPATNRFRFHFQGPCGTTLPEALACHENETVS
E-sel inducer = induces E-selectin expression in human endothelial cells; activation, % at 7.58 µM; HUVEC E-selectin immunofluorescence imaging; normalized: neutral wells 0, TNF-alpha wells 100; 0.37% of 260,000 active; P16581; AID 686992;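 active = mean E-selectin-positive cell signal at least 10% of the positive control, reached in at least 60% of replicates, without over 20% cell loss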
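Test system: HUVEC | Signal: Immunofluorescence imaging | Read-out: Percent E-selectin-positive cells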
FGF22 binding = binders of recombinant human FGF22 by thermal shift; Q9HCT0; SYPRO orange fluorescence; percent of sucrose octasulfate shift, DMSO zero; activity (Tm shift, normalised), % at 9.99 µM; 1.5% of 340,000 active;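 active = mean Tm shift, scaled 0 neutral to 100 positive control, at about 1.3% or above, every replicate too, limit read from the data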
Target sequence (Q9HCT0 whole entry, looked up): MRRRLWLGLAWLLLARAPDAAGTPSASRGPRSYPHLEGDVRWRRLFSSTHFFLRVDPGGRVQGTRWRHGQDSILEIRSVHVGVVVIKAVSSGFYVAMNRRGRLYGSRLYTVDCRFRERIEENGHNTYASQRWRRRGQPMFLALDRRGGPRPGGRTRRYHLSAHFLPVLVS
miR-122 sensor = miR-122 inhibition in Huh7 cells | activation (reporter increase), % at 12.5 µM | Huh7 miR-122 Renilla luciferase sensor, 48 h; neutral wells = 0, positive control = 100 | 0.3% of 340,000 active;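 active = mean replicate activation score at least 90 and every replicate individually at or above 90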;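 note: higher luciferase means less miR-122 activity so hits act as miR-122 inhibitors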
S100A4 MyoIIA = blocks human S100A4 binding to myosin IIA peptide. P26447. S100A4/TAMRA-MyoIIA peptide fluorescence polarization. inhibition, % at 10.7 µM. 0.14% of 360,000 active. AID 652163;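 active = mean inhibition of at least 70% across replicates, with every replicate also reaching that level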
Target sequence (P26447 whole entry, looked up): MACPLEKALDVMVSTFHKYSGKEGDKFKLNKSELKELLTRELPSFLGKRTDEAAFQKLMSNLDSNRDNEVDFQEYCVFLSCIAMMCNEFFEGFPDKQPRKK
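Material: S100A4 monomer protein | Medium: HEPES pH 7.2 with CaCl2, KCl, NaCl, DTT, Triton | Reagent: Labelled myosin peptide probe, 5 nM | Doses: One dose per compound | Times: 5 min incubation before reading | Benchmarks: Neutral control DMSO, positive control TFP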
* hit, by the source's call; . = no result shown; ! = not active in a repeat; [ ] = another dose, or the depositor's remark. In the library only some 2.5% were active in any assay of this set; here they are far more common.

SMILES	SIRT5 block	E-sel inducer	FGF22 binding	miR-122 sensor	S100A4 MyoIIA
CN1CCN(C(=O)CSc2cc(=O)n(C)c3ccccc23)CC1	-1	.	43*	.	-6
CCC(=O)N[C@H]1C=C[C@@H](CC(=O)NCc2ccccc2OC)O[C@@H]1CO	2	0	0	.	-4
Cc1ccc([N+](=O)[O-])cc1N	0	1	43*	.	-4
O=C(C[C@@H]1CC[C@@H](NC(=O)Cc2ccccn2)[C@H](CO)O1)NCCCN1CCOCC1	1	1	0	.	58
O=C(C[C@@H]1CC[C@H]2[C@@H](COC[C@H](O)CN2Cc2cccc(-c3ccncc3)c2)O1)N1CCN(c2ccccc2)CC1	1	1	0	-2[16.7 µM]	3
O=C(Nc1scc(-c2ccccc2)c1C(=O)O)c1ccccc1Cl	0	0	37*	.	1
O=C(c1ccc(C(F)(F)F)cc1)C1CCCN(Cc2cccn2-c2ncccn2)C1 (centres undefined)	-1	.	43*	11	-6
CS(=O)(=O)N1CC(=O)N2[C@H](C1)[C@H](c1ccc(C#Cc3cccc(F)c3)cc1)[C@@H]2CO	3	0	.	.	0
C[C@@H]1CCCCO[C@H](CN(C)Cc2ccc(Cl)c(Cl)c2)[C@@H](C)CN([C@H](C)CO)C(=O)c2cc(N(C)C)ccc2O1	3	0	43*!	-1	2
O=C(Nc1cccc(F)c1)N1C[C@H]2[C@@H](c3ccccc31)[C@@H](CO)N2C(=O)Cc1ccccc1	-11	0	0	-17[16.7 µM]	-7
C[C@H]1CCCCO[C@@H](CN(C)Cc2ccc(C(F)(F)F)cc2)[C@@H](C)CN([C@@H](C)CO)C(=O)c2cc(NS(=O)(=O)c3ccc(Cl)cc3)ccc2O1	16*	0	0	8[16.7 µM]	-9
CC=Cc1ccc2n(c1=O)C[C@@H]1[C@@H](CO)[C@H](C(=O)NCC)N(CC3CCOCC3)[C@H]21 (mixture of isomers)	.	0	.	.	.
C[C@H]1CN([C@@H](C)CO)C(=O)c2cc(C#CC3CCCCC3)cnc2O[C@@H]1CN(C)C(=O)Nc1ccccc1	15*	-5	0	.	2
CSC(=NS(=O)(=O)c1ccc(N)cc1)NS(=O)(=O)c1cccs1	53*	.	1	-3	-17
C[C@@H]1CN([C@@H](C)CO)C(=O)c2cc(NC(=O)Nc3ccc(C(F)(F)F)cc3)ccc2O[C@H]1CN(C)Cc1ccc(C(=O)O)cc1	14	0	0	0[16.7 µM]	-6
CC(NC(=O)COc1ccc(N(C)S(=O)(=O)c2ccccc2)cc1)c1ccccc1 (centres undefined)	3	.	43*	-2	0
COc1cccc(/C=C(\C#N)c2nc3ccccc3[nH]2)c1OCC(=O)O	102*	.	0	10	-8
CCC(=O)N(C)C[C@@H]1Oc2cc(C3=CCCCC3)ccc2S(=O)(=O)N([C@@H](C)CO)C[C@@H]1C	.	-1	.	3[16.7 µM]	.
C[C@@H]1CN([C@H](C)CO)C(=O)Cc2cc(NS(=O)(=O)c3ccccc3)ccc2O[C@@H]1CN(C)Cc1ccc(Cl)c(Cl)c1	-1	0	0	-2[16.7 µM]	-4
Cc1noc(C)c1S(=O)(=O)N(C)C[C@@H]1Oc2ccc(NC(=O)CCN3CCOCC3)cc2CC(=O)N([C@@H](C)CO)C[C@@H]1C	.	-9	0	.	-6
O=C1[C@H]2[C@@H](c3ccccc3)N[C@]3(CCCN(Cc4ccccc4)C3=O)[C@H]2C(=O)N1Cc1ccccc1	6	.	0	1	-1
COc1ccc(S(=O)(=O)N(C)C[C@H]2Oc3ccc(N(C)C)cc3C(=O)N([C@H](C)CO)C[C@@H]2C)cc1	0	.	0	112*[16.7 µM]	2
O=C(C[C@@H]1C[C@@H]2c3cc(NC(=O)c4cccnc4)ccc3O[C@@H]2[C@H](CO)O1)NC1CCCC1	.	0	.	.	-2
OC[C@H]1O[C@H](OCCc2ccc(O)cc2)[C@H](O)[C@@H](O)[C@@H]1O	.	1	0	.	-1
CCCNC(=O)c1cc(C2CCCCN2C(=O)c2ccc3c(c2)CCO3)on1 (centres undefined)	.	0	43*	-9	-1
SMILES	SIRT5 block	E-sel inducer	FGF22 binding	miR-122 sensor	S100A4 MyoIIA
C[C@@H]1CN([C@H](C)CO)C(=O)c2cc(NC(=O)Cc3cn(C)c4ccccc34)ccc2O[C@@H]1CN(C)C(=O)Nc1ccc2c(c1)OCO2	0	.	-1	29[16.7 µM]	-25
C[C@H]1CN([C@@H](C)CO)C(=O)Cc2cc(NC(=O)Cc3ccccc3)ccc2O[C@H]1CN(C)Cc1ccc(Oc2ccccc2)cc1	17*	6	0	-6[16.7 µM]	2
C=CC(=O)N(CCC)C(c1ccccc1)c1ccccc1OC (centres undefined)	21*	0	0	-8	4
C[C@@H]1CN([C@H](C)CO)C(=O)Cc2cc(NS(C)(=O)=O)ccc2O[C@@H]1CN(C)Cc1ccncc1	-3	7	0	-3[16.7 µM]	-3
C[C@@H]1CN([C@@H](C)CO)C(=O)Cc2cc(NC(=O)Nc3cccc4ccccc34)ccc2O[C@H]1CN(C)Cc1ccncc1	2	.	2.4*	1[16.7 µM]	-5
CCC(=O)N1[C@@H](CO)[C@@H](c2ccc(-c3ccc(F)cc3)cc2)C12CN(C(C)=O)C2	1	0	0	.	8
CO[C@@H]1CN(C)C(=O)c2ccc(NS(=O)(=O)c3cn(C)cn3)cc2OC[C@@H](C)N(C)C[C@@H]1C	6	0	0	28[16.7 µM]	-1
Cc1ccc(S(=O)(=O)Nc2ccc3c(c2)C(=O)N([C@H](C)CO)C[C@H](C)[C@@H](CN(C)Cc2ccccc2)OCCCC[C@@H](C)O3)cc1	.	.	0	-1[16.7 µM]	.
Cc1cc(OCC(O)CNC(C)(C)C)ccc1Cl (centres undefined)	21*	.	0	-10	-2
C/C(=N\NS(=O)(=O)c1ccc(C)c([N+](=O)[O-])c1)c1cc2ccccc2o1	.	.	.	2	.
Cc1cccc(N2CCN(Cc3nc(-c4cccc(Cl)c4)oc3C)CC2)n1	-1	4	0	.	5
Cc1ccc(S(=O)(=O)c2cc(Nc3ccccc3)ccc2O)cc1	.	0	-1	19	-1
Cc1ccc(C(=O)OCC(=O)NCCc2ccc(S(N)(=O)=O)cc2)o1	.	0	43*	-7	-2
C[C@@H]1CCCCO[C@@H](CN(C)Cc2ccc(C(F)(F)F)cc2)[C@H](C)CN([C@H](C)CO)C(=O)c2cc(NS(=O)(=O)c3ccccc3)ccc2O1	18*	0	.	-8[16.7 µM]	17
CC(=O)c1c(O)cc(C)n(-c2ccc(F)cc2)c1=O	0	.	44*	.	1

Bioassay records: PubChem BioAssay, Broad Institute
